Measurements from ChEMBL document CHEMBL4689842, “EUbOPEN Chemogenomics Library wave 1” (2021).
Values joined by “and” are separate entries in the source; they are usually repeats but may differ in a detail not shown here. Equal entries are not always repeated.

Test system: U2OS
Assay: Multiplex assay against U2OS
Assay type: toxicity, cell-based
Details: human
How it was run: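 At seeding, live cells were stained with Hoechst33342, BioTracker Green Microtubule Cytoskeleton Dye, MitoTracker Red and Annexin V Alexa Fluor 680. After compound addition they were imaged on a CQ1 microscope at 37°C and 5% CO2, and CellPathfinder machine-learning gating sorted them into Hoechst high-intensity objects or normal cells, with normal cells further split into healthy, pyknosed or fragmented nuclei and pyknosed cells into mitotic or apoptotic. Tubulin, mitochondrial-mass and membrane-permeability phenotypes are given as per cents of cells with healthy nuclei.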

[1] = 12 h, 1 µM, compound concentration 1 uM, replicate 1
[2] = 12 h, 1 µM, compound concentration 1 uM, replicate 2
[3] = 12 h, 10 µM, compound concentration 10 uM, replicate 1
[4] = 12 h, 10 µM, compound concentration 10 uM, replicate 2
[5] = 24 h, 1 µM, compound concentration 1 uM, replicate 1
[6] = 24 h, 1 µM, compound concentration 1 uM, replicate 2
[7] = 24 h, 10 µM, compound concentration 10 uM, replicate 1
[8] = 24 h, 10 µM, compound concentration 10 uM, replicate 2
[9] = 48 h, 1 µM, compound concentration 1 uM, replicate 1
[10] = 48 h, 1 µM, compound concentration 1 uM, replicate 2
[11] = 48 h, 10 µM, compound concentration 10 uM, replicate 1
[12] = 48 h, 10 µM, compound concentration 10 uM, replicate 2

Structure (SMILES): COc1ccccc1CN[C@H]1C2CCN(CC2)[C@H]1C(c1ccccc1)c1ccccc1 [CP-96345]
- Population Apoptotic (%) [1]: 22%
- Population Fragmented Nuclei (%) [1]: 14%
- Population Healthy Nuclei (%) [1]: 71%
- Population Hoechst High Intensity Objects (%) [1]: 11%
- Population Membrane Permeable-Phenotype (%) [1]: 8%
- Population Mitochondria Different-Phenotype (%) [1]: 20%
- Population Mitotic Cells (%) [1]: 77%
- Population Normal (%) [1]: 88%
- Population Pyknosed Nuclei (%) [1]: 14%
- Population Tubulin-Different-Phenotype (%) [1]: 16%
- Total Cell Count [1]: 136
- Population Apoptotic (%) [2]: 66%
- Population Fragmented Nuclei (%) [2]: 4%
- Population Healthy Nuclei (%) [2]: 92%
- Population Hoechst High Intensity Objects (%) [2]: 0%
- Population Membrane Permeable-Phenotype (%) [2]: 4%
- Population Mitochondria Different-Phenotype (%) [2]: 7%
- Population Mitotic Cells (%) [2]: 33%
- Population Normal (%) [2]: 100%
- Population Pyknosed Nuclei (%) [2]: 3%
- Population Tubulin-Different-Phenotype (%) [2]: 8%
- Total Cell Count [2]: 90
- Population Apoptotic (%) [3]: 51%
- Population Fragmented Nuclei (%) [3]: 10%
- Population Healthy Nuclei (%) [3]: 65%
- Population Hoechst High Intensity Objects (%) [3]: 6%
- Population Membrane Permeable-Phenotype (%) [3]: 7%
- Population Mitochondria Different-Phenotype (%) [3]: 87%
- Population Mitotic Cells (%) [3]: 48%
- Population Normal (%) [3]: 93%
- Population Pyknosed Nuclei (%) [3]: 24%
- Population Tubulin-Different-Phenotype (%) [3]: 84%
- Total Cell Count [3]: 127
- Population Apoptotic (%) [4]: 50%
- Population Fragmented Nuclei (%) [4]: 2%
- Population Healthy Nuclei (%) [4]: 86%
- Population Hoechst High Intensity Objects (%) [4]: 3%
- Population Membrane Permeable-Phenotype (%) [4]: 1%
- Population Mitochondria Different-Phenotype (%) [4]: 45%
- Population Mitotic Cells (%) [4]: 50%
- Population Normal (%) [4]: 96%
- Population Pyknosed Nuclei (%) [4]: 10%
- Population Tubulin-Different-Phenotype (%) [4]: 26%
- Total Cell Count [4]: 77
- Population Apoptotic (%) [5]: 45%
- Population Fragmented Nuclei (%) [5]: 12%
- Population Healthy Nuclei (%) [5]: 79%
- Population Hoechst High Intensity Objects (%) [5]: 7%
- Population Membrane Permeable-Phenotype (%) [5]: 6%
- Population Mitochondria Different-Phenotype (%) [5]: 13%
- Population Mitotic Cells (%) [5]: 54%
- Population Normal (%) [5]: 92%
- Population Pyknosed Nuclei (%) [5]: 7%
- Population Tubulin-Different-Phenotype (%) [5]: 7%
- Total Cell Count [5]: 154
- Population Apoptotic (%) [6]: 54%
- Population Fragmented Nuclei (%) [6]: 4%
- Population Healthy Nuclei (%) [6]: 85%
- Population Hoechst High Intensity Objects (%) [6]: 2%
- Population Membrane Permeable-Phenotype (%) [6]: 1%
- Population Mitochondria Different-Phenotype (%) [6]: 4%
- Population Mitotic Cells (%) [6]: 45%
- Population Normal (%) [6]: 97%
- Population Pyknosed Nuclei (%) [6]: 9%
- Population Tubulin-Different-Phenotype (%) [6]: 17%
- Total Cell Count [6]: 114
- Population Apoptotic (%) [7]: 75%
- Population Fragmented Nuclei (%) [7]: 18%
- Population Healthy Nuclei (%) [7]: 59%
- Population Hoechst High Intensity Objects (%) [7]: 8%
- Population Membrane Permeable-Phenotype (%) [7]: 6%
- Population Mitochondria Different-Phenotype (%) [7]: 90%
- Population Mitotic Cells (%) [7]: 25%
- Population Normal (%) [7]: 91%
- Population Pyknosed Nuclei (%) [7]: 22%
- Population Tubulin-Different-Phenotype (%) [7]: 69%
- Total Cell Count [7]: 157
- Population Apoptotic (%) [8]: 40%
- Population Fragmented Nuclei (%) [8]: 2%
- Population Healthy Nuclei (%) [8]: 81%
- Population Hoechst High Intensity Objects (%) [8]: 1%
- Population Membrane Permeable-Phenotype (%) [8]: 2%
- Population Mitochondria Different-Phenotype (%) [8]: 31%
- Population Mitotic Cells (%) [8]: 60%
- Population Normal (%) [8]: 98%
- Population Pyknosed Nuclei (%) [8]: 16%
- Population Tubulin-Different-Phenotype (%) [8]: 14%
- Total Cell Count [8]: 92
- Population Apoptotic (%) [9]: 80%
- Population Fragmented Nuclei (%) [9]: 7%
- Population Healthy Nuclei (%) [9]: 85%
- Population Hoechst High Intensity Objects (%) [9]: 3%
- Population Membrane Permeable-Phenotype (%) [9]: 2%
- Population Mitochondria Different-Phenotype (%) [9]: 9%
- Population Mitotic Cells (%) [9]: 20%
- Population Normal (%) [9]: 96%
- Population Pyknosed Nuclei (%) [9]: 6%
- Population Tubulin-Different-Phenotype (%) [9]: 5%
- Total Cell Count [9]: 227
- Population Apoptotic (%) [10]: 62%
- Population Fragmented Nuclei (%) [10]: 5%
- Population Healthy Nuclei (%) [10]: 89%
- Population Hoechst High Intensity Objects (%) [10]: 0%
- Population Membrane Permeable-Phenotype (%) [10]: 4%
- Population Mitochondria Different-Phenotype (%) [10]: 12%
- Population Mitotic Cells (%) [10]: 37%
- Population Normal (%) [10]: 99%
- Population Pyknosed Nuclei (%) [10]: 4%
- Population Tubulin-Different-Phenotype (%) [10]: 21%
- Total Cell Count [10]: 164
- Population Apoptotic (%) [11]: 74%
- Population Fragmented Nuclei (%) [11]: 17%
- Population Healthy Nuclei (%) [11]: 58%
- Population Hoechst High Intensity Objects (%) [11]: 4%
- Population Membrane Permeable-Phenotype (%) [11]: 11%
- Population Mitochondria Different-Phenotype (%) [11]: 78%
- Population Mitotic Cells (%) [11]: 25%
- Population Normal (%) [11]: 95%
- Population Pyknosed Nuclei (%) [11]: 23%
- Population Tubulin-Different-Phenotype (%) [11]: 55%
- Total Cell Count [11]: 194
- Population Apoptotic (%) [12]: 33%
- Population Fragmented Nuclei (%) [12]: 9%
- Population Healthy Nuclei (%) [12]: 80%
- Population Hoechst High Intensity Objects (%) [12]: 1%
- Population Membrane Permeable-Phenotype (%) [12]: 6%
- Population Mitochondria Different-Phenotype (%) [12]: 14%
- Population Mitotic Cells (%) [12]: 66%
- Population Normal (%) [12]: 98%
- Population Pyknosed Nuclei (%) [12]: 10%
- Population Tubulin-Different-Phenotype (%) [12]: 13%
- Total Cell Count [12]: 146

Structure (SMILES): CNC(=O)c1ccc(Nc2ncc(C(F)(F)F)c(NCc3nccnc3N(C)S(C)(=O)=O)n2)cc1 [DEFACTINIB]
- Population Apoptotic (%) [1]: 22% and 66%
- Population Healthy Nuclei (%) [1]: 90% and 65%
- Population Hoechst High Intensity Objects (%) [1]: 4% and 6%
- Population Membrane Permeable-Phenotype (%) [1]: 13% and 37%
- Population Mitochondria Different-Phenotype (%) [1]: 27% and 15%
- Population Mitotic Cells (%) [1]: 77% and 33%
- Population Normal (%) [1]: 95% and 93%
- Population Pyknosed Nuclei (%) [1]: 4% and 12%
- Population Tubulin-Different-Phenotype (%) [1]: 21% and 36%
- Total Cell Count [1]: 194 and 96
- Population Apoptotic (%) [2]: 25% and 42%
- Population Fragmented Nuclei (%) [2]: 6% and 9%
- Population Healthy Nuclei (%) [2]: 89% and 77%
- Population Hoechst High Intensity Objects (%) [2]: 13% and 9%
- Population Mitochondria Different-Phenotype (%) [2]: 28% and 16%
- Population Mitotic Cells (%) [2]: 75% and 57%
- Population Normal (%) [2]: 86% and 90%
- Population Pyknosed Nuclei (%) [2]: 13%
- Population Tubulin-Different-Phenotype (%) [2]: 24%
- Total Cell Count [2]: 107 and 86
- Population Apoptotic (%) [3]: 64% and 37%
- Population Fragmented Nuclei (%) [3]: 14% and 7%
- Population Healthy Nuclei (%) [3]: 65% and 83%
- Population Hoechst High Intensity Objects (%) [3]: 8% and 3%
- Population Mitochondria Different-Phenotype (%) [3]: 13% and 25%
- Population Mitotic Cells (%) [3]: 35% and 62%
- Population Normal (%) [3]: 91% and 96%
- Population Pyknosed Nuclei (%) [3]: 20% and 8%
- Population Tubulin-Different-Phenotype (%) [3]: 32% and 24%
- Total Cell Count [3]: 148 and 188
- Population Apoptotic (%) [4]: 33% and 28%
- Population Healthy Nuclei (%) [4]: 44% and 80%
- Population Hoechst High Intensity Objects (%) [4]: 30% and 18%
- Population Membrane Permeable-Phenotype (%) [4]: 26%
- Population Mitotic Cells (%) [4]: 66% and 71%
- Population Normal (%) [4]: 69% and 81%
- Population Pyknosed Nuclei (%) [4]: 10%
- Population Tubulin-Different-Phenotype (%) [4]: 23% and 30%
- Total Cell Count [4]: 166 and 106
- Population Apoptotic (%) [5]: 46% and 76%
- Population Healthy Nuclei (%) [5]: 88% and 62%
- Population Hoechst High Intensity Objects (%) [5]: 0% and 10%
- Population Mitochondria Different-Phenotype (%) [5]: 29% and 32%
- Population Mitotic Cells (%) [5]: 53% and 24%
- Population Normal (%) [5]: 99% and 89%
- Population Pyknosed Nuclei (%) [5]: 5% and 15%
- Population Tubulin-Different-Phenotype (%) [5]: 30% and 46%
- Total Cell Count [5]: 259
- Population Fragmented Nuclei (%) [6]: 7% and 20%
- Population Healthy Nuclei (%) [6]: 90% and 57%
- Population Hoechst High Intensity Objects (%) [6]: 9% and 7%
- Population Mitochondria Different-Phenotype (%) [6]: 37% and 31%
- Population Mitotic Cells (%) [6]: 100% and 34%
- Population Normal (%) [6]: 90% and 92%
- Population Tubulin-Different-Phenotype (%) [6]: 29% and 36%
- Total Cell Count [6]: 129 and 90
- Population Apoptotic (%) [7]: 68% and 42%
- Population Healthy Nuclei (%) [7]: 51% and 88%
- Population Mitochondria Different-Phenotype (%) [7]: 28% and 32%
- Population Mitotic Cells (%) [7]: 31% and 57%
- Population Normal (%) [7]: 89% and 97%
- Population Tubulin-Different-Phenotype (%) [7]: 40% and 26%
- Total Cell Count [7]: 139 and 241
- Population Apoptotic (%) [8]: 40% and 20%
- Population Hoechst High Intensity Objects (%) [8]: 27% and 11%
- Population Membrane Permeable-Phenotype (%) [8]: 25% and 17%
- Population Mitochondria Different-Phenotype (%) [8]: 37% and 38%
- Population Mitotic Cells (%) [8]: 59% and 80%
- Population Normal (%) [8]: 72% and 88%
- Population Tubulin-Different-Phenotype (%) [8]: 34% and 28%
- Total Cell Count [8]: 163 and 126
